Key:
[1] = target: Cyclin-dependent kinase 7 (Homo sapiens) (UniProt P50613); assay: Inhibition of CDK7 in human SKCO1 cells at 1 uM after 4 hrs using biotin labeled DLKPNNLLLDENGVLK probe by mass-spectrometric analysis relative to control; assay type: cell-based
[2] = target: Aurora kinase A (Homo sapiens) (UniProt O14965); assay: Inhibition of AurA in human SKCO1 cells at 1 uM after 4 hrs using biotin labeled GKFGNVYLAR probe by mass-spectrometric analysis relative to control; conditions: pooled result: one value given for 3 cell lines, strains, targets or settings
[3] = target: Aurora kinase B (Homo sapiens) (UniProt Q96GD4); assay: Inhibition of AurB in human SKCO1 cells at 1 uM after 4 hrs using biotin labeled SHFIVALKVLFK probe by mass-spectrometric analysis relative to control; assay type: cell-based
Aurora kinase B (Homo sapiens), sequence (Q96GD4 whole entry): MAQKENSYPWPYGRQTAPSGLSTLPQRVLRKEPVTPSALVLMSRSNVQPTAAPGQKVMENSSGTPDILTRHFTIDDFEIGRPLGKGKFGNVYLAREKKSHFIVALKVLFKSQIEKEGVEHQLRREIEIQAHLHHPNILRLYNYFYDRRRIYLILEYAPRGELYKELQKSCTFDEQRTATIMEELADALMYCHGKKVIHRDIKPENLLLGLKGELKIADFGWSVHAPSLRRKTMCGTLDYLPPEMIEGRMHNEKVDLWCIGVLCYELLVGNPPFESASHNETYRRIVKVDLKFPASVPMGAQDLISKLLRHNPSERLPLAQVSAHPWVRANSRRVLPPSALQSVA

[4] = target: RAF proto-oncogene serine/threonine-protein kinase (Homo sapiens) (UniProt P04049); assay: Inhibition of RAF1 in human SKCO1 cells at 1 uM after 4 hrs using biotin labeled DMKSNNIFLHEGLTVK probe by mass-spectrometric analysis relative to control; assay type: cell-based
RAF proto-oncogene serine/threonine-protein kinase (Homo sapiens), sequence (P04049 whole entry): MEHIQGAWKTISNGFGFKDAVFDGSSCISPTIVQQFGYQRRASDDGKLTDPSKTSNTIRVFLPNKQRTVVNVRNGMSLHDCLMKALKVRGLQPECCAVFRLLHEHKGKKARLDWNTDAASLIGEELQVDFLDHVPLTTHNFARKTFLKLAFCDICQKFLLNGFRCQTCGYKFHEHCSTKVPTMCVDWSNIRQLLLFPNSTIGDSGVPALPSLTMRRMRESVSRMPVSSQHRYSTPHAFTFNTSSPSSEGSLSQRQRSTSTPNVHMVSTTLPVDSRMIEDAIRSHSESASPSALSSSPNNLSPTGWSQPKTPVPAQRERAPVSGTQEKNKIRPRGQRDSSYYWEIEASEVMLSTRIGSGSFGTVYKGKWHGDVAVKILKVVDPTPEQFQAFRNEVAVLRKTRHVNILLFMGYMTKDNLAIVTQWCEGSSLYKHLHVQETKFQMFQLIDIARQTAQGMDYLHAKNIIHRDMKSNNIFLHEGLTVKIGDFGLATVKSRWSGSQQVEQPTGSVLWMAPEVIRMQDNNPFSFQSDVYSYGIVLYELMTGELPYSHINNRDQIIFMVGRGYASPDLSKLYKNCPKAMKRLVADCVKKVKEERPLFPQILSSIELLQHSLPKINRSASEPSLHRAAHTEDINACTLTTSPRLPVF
How it was run: (§1)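 Live SK-CO-1 cells exposed to compound at 1 μM or DMSO for 4 h (KiNativ). Lysates then labeled with lysine-reactive ATP/ADP-biotin probe, and probe-labeled kinase peptides quantified by mass spectrometry. Percent inhibition of probe-dependent recovery calculated relative to DMSO-treated cells.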

[5] = target: T1, Dual specificity protein kinase TTK (Homo sapiens) (UniProt P33981); assay: Inhibition of TTK in human SKCO1 cells at 1 uM after 4 hrs using biotin labeled NMLEAVHTIHQHGIVHSDLKPANFLIDGMLK probe by mass-spectrometric analysis relative to control; assay type: cell-based; how it was run: as §1
T1 sequence (whole entry): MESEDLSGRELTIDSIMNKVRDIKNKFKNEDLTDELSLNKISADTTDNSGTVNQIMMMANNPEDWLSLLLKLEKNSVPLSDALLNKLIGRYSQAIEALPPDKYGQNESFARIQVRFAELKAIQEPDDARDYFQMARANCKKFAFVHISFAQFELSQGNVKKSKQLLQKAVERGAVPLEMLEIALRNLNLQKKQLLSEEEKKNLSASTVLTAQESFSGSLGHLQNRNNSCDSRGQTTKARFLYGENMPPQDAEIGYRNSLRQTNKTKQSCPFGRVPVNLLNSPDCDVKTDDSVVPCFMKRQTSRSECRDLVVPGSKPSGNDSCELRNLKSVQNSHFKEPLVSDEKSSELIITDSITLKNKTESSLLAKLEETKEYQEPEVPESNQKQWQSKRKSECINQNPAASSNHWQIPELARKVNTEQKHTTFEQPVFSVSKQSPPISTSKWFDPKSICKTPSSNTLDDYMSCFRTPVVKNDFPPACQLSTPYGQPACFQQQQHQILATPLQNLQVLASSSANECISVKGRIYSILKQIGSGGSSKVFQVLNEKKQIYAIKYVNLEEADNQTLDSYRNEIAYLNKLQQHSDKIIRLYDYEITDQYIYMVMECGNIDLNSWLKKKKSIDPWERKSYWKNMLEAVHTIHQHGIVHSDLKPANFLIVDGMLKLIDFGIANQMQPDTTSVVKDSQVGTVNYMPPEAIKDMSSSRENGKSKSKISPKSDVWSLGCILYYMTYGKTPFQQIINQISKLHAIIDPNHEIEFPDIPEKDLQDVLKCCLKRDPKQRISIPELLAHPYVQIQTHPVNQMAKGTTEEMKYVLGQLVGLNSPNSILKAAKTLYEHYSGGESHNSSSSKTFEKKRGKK

[6] = target: T2, Calcium/calmodulin-dependent protein kinase type IV (Homo sapiens) (UniProt Q16566); assay: Inhibition of CaMK4 in human SKCO1 cells at 1 uM after 4 hrs using biotin labeled DLKPENLLYATPAPDAPLK probe by mass-spectrometric analysis relative to control; assay type: cell-based
T2 sequence (whole entry): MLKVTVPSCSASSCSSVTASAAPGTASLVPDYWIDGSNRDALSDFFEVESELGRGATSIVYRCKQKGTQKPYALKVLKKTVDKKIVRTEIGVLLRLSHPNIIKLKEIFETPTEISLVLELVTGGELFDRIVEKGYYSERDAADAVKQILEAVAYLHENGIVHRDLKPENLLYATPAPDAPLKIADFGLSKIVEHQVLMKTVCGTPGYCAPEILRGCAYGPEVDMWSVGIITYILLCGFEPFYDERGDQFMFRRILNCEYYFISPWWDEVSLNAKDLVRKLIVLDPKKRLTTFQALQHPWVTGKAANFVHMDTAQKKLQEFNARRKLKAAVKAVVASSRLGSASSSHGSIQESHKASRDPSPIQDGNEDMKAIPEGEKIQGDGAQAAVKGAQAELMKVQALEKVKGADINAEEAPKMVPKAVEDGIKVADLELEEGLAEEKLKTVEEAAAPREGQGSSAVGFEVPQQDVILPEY

[7] = target: Ribosomal protein S6 kinase beta-2 (Homo sapiens) (UniProt Q9UBS0); assay: Inhibition of p70S6Kb in human SKCO1 cells at 1 uM after 4 hrs using biotin labeled DLKPENIMLSSQGHIK probe by mass-spectrometric analysis relative to control; assay type: cell-based; how it was run: as §1
Ribosomal protein S6 kinase beta-2 (Homo sapiens), sequence (Q9UBS0 whole entry): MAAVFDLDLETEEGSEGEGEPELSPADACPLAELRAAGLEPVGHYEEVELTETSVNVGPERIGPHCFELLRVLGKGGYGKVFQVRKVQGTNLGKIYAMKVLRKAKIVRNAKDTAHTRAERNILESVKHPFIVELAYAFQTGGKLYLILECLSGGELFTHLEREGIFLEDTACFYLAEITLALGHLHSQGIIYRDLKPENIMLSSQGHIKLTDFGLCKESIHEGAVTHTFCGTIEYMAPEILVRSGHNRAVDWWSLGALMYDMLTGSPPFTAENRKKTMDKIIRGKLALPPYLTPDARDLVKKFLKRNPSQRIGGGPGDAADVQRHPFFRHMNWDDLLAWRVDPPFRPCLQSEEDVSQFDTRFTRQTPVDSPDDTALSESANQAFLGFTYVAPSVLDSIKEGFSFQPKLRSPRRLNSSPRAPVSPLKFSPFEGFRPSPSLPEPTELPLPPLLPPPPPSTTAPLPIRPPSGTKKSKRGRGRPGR

[8] = target: T3, Aurora kinase A (Homo sapiens) (UniProt O14965); assay: Inhibition of AurA in human SKCO1 cells at 1 uM after 4 hrs using biotin labeled FILALKVLFK probe by mass-spectrometric analysis relative to control; assay type: cell-based
T3 sequence (whole entry): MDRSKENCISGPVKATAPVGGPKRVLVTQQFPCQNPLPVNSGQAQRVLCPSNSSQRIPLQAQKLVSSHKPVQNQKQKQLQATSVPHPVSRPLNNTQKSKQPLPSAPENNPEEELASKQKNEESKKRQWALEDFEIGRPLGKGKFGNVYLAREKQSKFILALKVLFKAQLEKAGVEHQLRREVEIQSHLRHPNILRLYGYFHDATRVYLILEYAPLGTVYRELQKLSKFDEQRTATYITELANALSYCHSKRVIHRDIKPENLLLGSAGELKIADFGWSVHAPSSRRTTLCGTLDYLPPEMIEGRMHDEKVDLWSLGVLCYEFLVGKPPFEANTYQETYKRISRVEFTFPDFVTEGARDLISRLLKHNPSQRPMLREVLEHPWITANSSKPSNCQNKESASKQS
How it was run: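 Live SK-CO-1 cells were treated 4 h with compound at 1 μM or DMSO, then lysed. Lysates were labeled with a lysine-reactive ATP/ADP-biotin probe and analysed by mass spectrometry. Percent inhibition is the loss of probe-dependent recovery of the kinase peptide relative to DMSO.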

[9] = target: Serine/threonine-protein kinase Chk2 (Homo sapiens) (UniProt O96017); assay: Inhibition of CHK2 in human SKCO1 cells at 1 uM after 4 hrs using biotin labeled DLKPENVLLSSQEEDCLIK probe by mass-spectrometric analysis relative to control; assay type: cell-based
Serine/threonine-protein kinase Chk2 (Homo sapiens), sequence (O96017 whole entry): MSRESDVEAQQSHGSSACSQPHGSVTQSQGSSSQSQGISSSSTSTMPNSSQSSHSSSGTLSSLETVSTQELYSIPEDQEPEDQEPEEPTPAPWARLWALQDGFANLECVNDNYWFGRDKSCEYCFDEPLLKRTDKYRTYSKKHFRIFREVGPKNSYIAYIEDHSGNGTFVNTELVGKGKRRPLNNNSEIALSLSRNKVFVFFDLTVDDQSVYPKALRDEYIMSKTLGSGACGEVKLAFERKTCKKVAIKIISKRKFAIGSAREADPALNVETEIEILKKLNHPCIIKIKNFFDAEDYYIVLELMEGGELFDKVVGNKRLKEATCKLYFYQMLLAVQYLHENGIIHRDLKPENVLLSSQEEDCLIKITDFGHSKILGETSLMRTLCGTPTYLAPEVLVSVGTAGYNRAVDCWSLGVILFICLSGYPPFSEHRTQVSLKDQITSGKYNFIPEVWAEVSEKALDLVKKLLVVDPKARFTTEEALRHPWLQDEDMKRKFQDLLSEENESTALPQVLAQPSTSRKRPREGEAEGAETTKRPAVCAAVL

[10] = target: Tyrosine-protein kinase Lyn (Homo sapiens) (UniProt P07948); assay: Inhibition of LYN in human SKCO1 cells at 1 uM after 4 hrs using biotin labeled VAVKTLKPGTMSVQAFLEEANLMK probe by mass-spectrometric analysis relative to control; assay type: cell-based
Tyrosine-protein kinase Lyn (Homo sapiens), sequence (P07948 2-512 limits assumed): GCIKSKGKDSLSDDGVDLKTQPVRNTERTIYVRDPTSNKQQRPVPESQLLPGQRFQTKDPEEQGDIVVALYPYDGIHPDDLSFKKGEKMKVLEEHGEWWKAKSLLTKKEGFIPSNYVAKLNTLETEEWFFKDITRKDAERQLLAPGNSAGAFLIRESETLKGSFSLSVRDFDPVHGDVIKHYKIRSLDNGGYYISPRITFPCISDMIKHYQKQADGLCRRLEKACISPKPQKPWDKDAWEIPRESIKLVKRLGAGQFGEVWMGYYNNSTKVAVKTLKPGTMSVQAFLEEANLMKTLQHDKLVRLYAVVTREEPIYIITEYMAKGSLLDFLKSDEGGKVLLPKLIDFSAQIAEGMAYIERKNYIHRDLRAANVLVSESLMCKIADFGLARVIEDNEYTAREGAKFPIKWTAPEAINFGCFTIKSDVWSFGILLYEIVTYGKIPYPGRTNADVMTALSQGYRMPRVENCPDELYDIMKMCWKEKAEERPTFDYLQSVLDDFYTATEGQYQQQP

Cyclin-dependent kinase 7 (Homo sapiens), sequence (P50613 whole entry): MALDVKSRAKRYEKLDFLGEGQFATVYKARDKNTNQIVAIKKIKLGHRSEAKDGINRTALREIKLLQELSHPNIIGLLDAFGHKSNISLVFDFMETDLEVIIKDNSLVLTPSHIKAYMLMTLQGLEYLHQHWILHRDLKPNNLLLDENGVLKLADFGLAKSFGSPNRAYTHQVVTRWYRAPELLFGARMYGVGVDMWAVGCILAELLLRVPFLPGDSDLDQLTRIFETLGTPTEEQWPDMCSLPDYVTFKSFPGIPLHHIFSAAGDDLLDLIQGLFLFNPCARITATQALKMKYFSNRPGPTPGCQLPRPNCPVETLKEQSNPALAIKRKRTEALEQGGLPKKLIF

SMILES	inhibition [1]	inhibition [2]	inhibition [3]	inhibition [4]	inhibition [5]	inhibition [6]	inhibition [7]	inhibition [8]	inhibition [9]	inhibition [10]
C=CC(=O)Nc1ccccc1Oc1nc(Nc2cnn(CCOC)c2)ncc1Cl	9.5%	57.9%	65.4%	6.3%	25.4%	-7.4%	-1.5%	52.6%	-6.3%	2.8%
C=CC(=O)Nc1ccccc1Nc1nc(Nc2ccc(N3CCN(C)CC3)cc2)ncc1Cl	31.5%	95.1%	94.4%	65.6%	40.6%	-2.6%	3.3%	87.2%	8.5%	16.5%
COc1cc(O)c2c(c1)/C=C/C[C@H](O)[C@H](O)C(=O)/C=C\C[C@H](C)OC2=O	-3.7%	55.7%	58.1%	66.4%	32.5%	30.6%	54.6%	59.4%	12.6%	-5.1%

Source: ChEMBL document CHEMBL4118021, “Studies of TAK1-centered polypharmacology with novel covalent TAK1 inhibitors” (Bioorg Med Chem, 2017)
